Experimental data as given in ChEMBL document CHEMBL1687936, “Radiosynthesis and biological evaluation of L- and D-S-(3-[18F]fluoropropyl)homocysteine for tumor imaging using positron emission tomography” (J Med Chem, 2011).

Key:
Muscle tissue [1] = test: Biodistribution in muscle of BALB/c nude mouse xenografted with human A375 cells at 0.8 to 1 MBq, iv after 15 mins by gamma-counter; assay type: ADME, organism-based, A-375; settings: in vivo, 0.25 h
Summary of the method: (§1)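 Female Balb/c nude mice with s.c. A375 flank tumors, studied 26 days after tumor induction. Tracer 0.8-1 MBq in 100 μL saline given i.v. Groups of n = 5 killed at 15, 30, 60 and 120 min. Organs weighed and counted in a γ-counter against dilutions of the injected dose. Values are % ID/g wet tissue, mean ± SD.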

[2] = Metabolic stability in human A375 cells xenografted in BALB/c nude mouse assessed as radioactivity after 2 by HPLC analysis; assay type: ADME, cell-based, A-375; settings: in vivo
Summary of the method: (§2)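 A375-tumored Balb/c nude mice received 18-20 MBq tracer iv. Plasma and urine were spiked with unlabeled FPHCys and KF and injected directly; tissues were sonicated in saline with carrier and centrifuged at 6000g. Radio-HPLC on C18 with methanol/phosphate buffer pH 6 gave intact fraction as authentic peak over total activity, at 0.25, 1 and 2 h.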

Lung = test: Biodistribution in lungs of BALB/c nude mouse xenografted with human A375 cells at 0.8 to 1 MBq, iv after 60 mins by gamma-counter; assay type: ADME, organism-based, A-375; settings: in vivo, 1 h; summary of the method: as §1
[3] = Biodistribution in tumor of BALB/c nude mouse xenografted with human A375 cells at 0.8 to 1 MBq, iv after 120 mins by gamma-counter; assay type: ADME, organism-based, Neoplasm, A-375; settings: in vivo, 2 h; summary of the method: as §1
Bone [4] = test: Biodistribution in bone of BALB/c nude mouse xenografted with human A375 cells at 0.8 to 1 MBq, iv after 60 mins by gamma-counter; assay type: ADME, organism-based, Bone element, A-375; settings: in vivo, 1 h; summary of the method: as §1
Bone [5] = test: Biodistribution in bone of BALB/c nude mouse xenografted with human A375 cells at 0.8 to 1 MBq, iv after 15 mins by gamma-counter; assay type: ADME, organism-based, Bone element, A-375; settings: in vivo, 0.25 h; summary of the method: as §1
Pancreas [6] = test: Biodistribution in pancreas of BALB/c nude mouse xenografted with human A375 cells at 0.8 to 1 MBq, iv after 120 mins by gamma-counter; assay type: ADME, organism-based, A-375; settings: in vivo, 2 h; summary of the method: as §1
[7] = Metabolic stability in human A375 cells xenografted in BALB/c nude mouse assessed as radioactivity after 0.25 by HPLC analysis; assay type: ADME, cell-based, A-375; settings: in vivo; summary of the method: as §2
Pancreas [8] = test: Biodistribution in pancreas of BALB/c nude mouse xenografted with human A375 cells at 0.8 to 1 MBq, iv after 30 mins by gamma-counter; assay type: ADME, organism-based, A-375; settings: in vivo, 0.5 h; summary of the method: as §1
HT-29 [9] = test: Drug uptake in human HT-29 cells in presence of amino acid transport system A inhibitor MeAIB; assay type: ADME, cell-based
Summary of the method: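 Cells were prepared as for the uptake assay and preincubated at 37 °C with inhibitor at 12.5 mmol/L in PBS; controls received PBS. 0.37 MBq [18F]tracer was added and incubated 30 min at 37 °C. Cells were washed cold, lysed and γ-counted. Uptake is given as % of the control group, n = 3.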

Brain = test: Metabolic stability in brain of BALB/c nude mouse xenografted with human A375 cells assessed as radioactivity after 0.25 to 1 hrs by HPLC analysis; assay type: ADME, tissue-based, A-375; settings: in vivo; summary of the method: as §2
A-375 [10] = test: Cellular uptake in human A375 cells assessed as accumulation per 10^5 cells after 60 mins by gamma-counter; assay type: ADME, cell-based; settings: a-375, 1 h
Summary of the method: (§3)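 Cells seeded at 2.5 × 10^5 per well in RPMI-1640 with 10% FBS and 2 mM L-glutamine, attached overnight, then washed with warm PBS. Incubated at 37 °C with 0.37 MBq [18F]tracer in PBS for 2–240 min. Cells washed with ice-cold PBS, lysed in 0.2 N NaOH and counted by γ-counter. Read as % applied dose per 10^5 cells, decay-corrected, n = 3.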

Blood [11] = test: Biodistribution in blood of BALB/c nude mouse xenografted with human A375 cells at 0.8 to 1 MBq, iv after 30 mins by gamma-counter; assay type: ADME, organism-based, A-375; settings: in vivo, 0.5 h; summary of the method: as §1
[12] = Biodistribution in tumor of BALB/c nude mouse xenografted with human A375 cells at 0.8 to 1 MBq, iv after 60 mins by gamma-counter; assay type: ADME, organism-based, Neoplasm, A-375; settings: in vivo, 1 h; summary of the method: as §1
Bone [13] = test: Biodistribution in bone of BALB/c nude mouse xenografted with human A375 cells at 0.8 to 1 MBq, iv after 30 mins by gamma-counter; assay type: ADME, organism-based, Bone element, A-375; settings: in vivo, 0.5 h; summary of the method: as §1
[14] = Metabolic stability in urine of BALB/c nude mouse xenografted with human A375 cells assessed as radioactivity after 2 hrs by HPLC analysis; assay type: ADME, tissue-based, A-375; settings: in vivo; summary of the method: as §2
Bone [15] = test: Biodistribution in bone of BALB/c nude mouse xenografted with human A375 cells at 0.8 to 1 MBq, iv after 120 mins by gamma-counter; assay type: ADME, organism-based, Bone element, A-375; settings: in vivo, 2 h; summary of the method: as §1
A-375 [16] = test: Cellular uptake in human A375 cells after 2 mins by gamma-counter; assay type: ADME, cell-based; settings: a-375, 2 min
Summary of the method: (§4)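 A375 cells grown in RPMI-1640 with 10% FBS and 2 mM L-glutamine; 2.5×10^5 seeded per well overnight, counts done in triplicate. After a warm PBS wash, cells got 0.37 MBq tracer in 500 μL PBS at 37 °C. Stopped with ice-cold PBS wash, lysed in 0.2 N NaOH, counted in a γ-counter. Decay-corrected % applied dose per 10^5 cells, mean ± SD, n = 3.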

Kidney [17] = test: Biodistribution in kidney of BALB/c nude mouse xenografted with human A375 cells after 60 mins by PET/CT imaging; assay type: ADME, organism-based, A-375; settings: in vivo, 1 h
Summary of the method: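 Female Balb/c nude mice with A375 tumors (1×10^6 cells in Ca/Mg-free PBS injected s.c. in left flank at 6 weeks old). Mice under isoflurane in oxygen. 10 min CT scan, then 18-20 MBq tracer in 100 μL saline given i.v. with a 2 h PET acquisition. Coronal images at 60 min postinjection; n = 3.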

Muscle tissue [18] = test: Biodistribution in muscle of BALB/c nude mouse xenografted with human A375 cells at 0.8 to 1 MBq, iv after 30 mins by gamma-counter; assay type: ADME, organism-based, A-375; settings: in vivo, 0.5 h; summary of the method: as §1
HT-29 [19] = test: Cellular uptake in human HT-29 cells assessed as accumulation per 10^5 cells after 4 hours by gamma-counter; assay type: ADME, cell-based; settings: ht-29, 4 h; summary of the method: as §3
Spleen [20] = test: Biodistribution in spleen of BALB/c nude mouse xenografted with human A375 cells at 0.8 to 1 MBq, iv after 60 mins by gamma-counter; assay type: ADME, organism-based, A-375; settings: in vivo, 1 h; summary of the method: as §1
Blood [21] = test: Biodistribution in blood of BALB/c nude mouse xenografted with human A375 cells at 0.8 to 1 MBq, iv after 120 mins by gamma-counter; assay type: ADME, organism-based, A-375; settings: in vivo, 2 h; summary of the method: as §1
[22] = Biodistribution in tumor of BALB/c nude mouse xenografted with human A375 cells at 0.8 to 1 MBq, iv after 15 mins by gamma-counter; assay type: ADME, organism-based, Neoplasm, A-375; settings: in vivo, 0.25 h; summary of the method: as §1
Kidney [23] = test: Biodistribution in kidney of BALB/c nude mouse xenografted with human A375 cells at 0.8 to 1 MBq, iv after 120 mins by gamma-counter; assay type: ADME, organism-based, A-375; settings: in vivo, 2 h; summary of the method: as §1
Kidney [24] = test: Biodistribution in kidney of BALB/c nude mouse xenografted with human A375 cells at 0.8 to 1 MBq, iv after 60 mins by gamma-counter; assay type: ADME, organism-based, A-375; settings: in vivo, 1 h; summary of the method: as §1
Spleen [25] = test: Biodistribution in spleen of BALB/c nude mouse xenografted with human A375 cells at 0.8 to 1 MBq, iv after 30 mins by gamma-counter; assay type: ADME, organism-based, A-375; settings: in vivo, 0.5 h; summary of the method: as §1
A-375 [26] = test: Cellular uptake in human A375 cells after 15 to 60 mins by gamma-counter; assay type: ADME, cell-based; summary of the method: as §4
A-375 [27] = test: Cellular uptake in human A375 cells assessed as accumulation per 10^5 cells after 15 to 60 mins by gamma-counter; assay type: ADME, cell-based; summary of the method: as §3
A-375 [28] = test: Cellular uptake in human A375 cells after 15 mins by gamma-counter; assay type: ADME, cell-based; settings: a-375, 0.25 h; summary of the method: as §4

SMILES | Drug uptake (Muscle tissue [1]) [% ID/g] | Drug uptake (Lung) [% ID/g] | Drug uptake [3] [% ID/g] | Drug uptake (Bone [4]) [% ID/g] | Drug uptake (Bone [5]) [% ID/g] | Drug uptake (Pancreas [6]) [% ID/g] | Drug uptake (Pancreas [8]) [% ID/g] | Drug uptake (HT-29 [9]) | Stability (Brain) [%] | Drug uptake (Blood [11]) [% ID/g] | Drug uptake [12] [% ID/g] | Drug uptake (Bone [13]) [% ID/g] | Drug uptake (Bone [15]) [% ID/g] | Drug uptake (Kidney [17]) | Drug uptake (Muscle tissue [18]) [% ID/g] | Drug uptake (HT-29 [19]) [%] | Drug uptake (Spleen [20]) [% ID/g] | Drug uptake (Blood [21]) [% ID/g] | Drug uptake [22] [% ID/g] | Drug uptake (Kidney [23]) [% ID/g] | further results
Cl.N[C@@H](CCSCCC[18F])C(=O)O | 4.12 | 2.62 | 4.4 | 2.31 | 3.33 | 3.77 | 12.3 | Active | 85 | 4.44 | 5.64 | 3.5 | 1.69 | Active | 4.2 | 2 | 2.11 | 1.38 | 9.41 | 3.92 | Stability [2]: 78%; Stability [7]: 90%; Drug uptake (A-375 [10]): 9%; Stability [14]: < 4%; Drug uptake (A-375 [16]): > 50%; Drug uptake (Kidney [24]): 5.96 % ID/g; Drug uptake (Spleen [25]): 4.18 % ID/g
Cl.N[C@H](CCSCCC[18F])C(=O)O | 2.12 | 1.55 | 1.68 | 1.63 | 2.55 | 1.43 | 19.6 | Active | 85 | 2.51 | 3.91 | 2.29 | 1.05 | Active | 1.97 | 1.6 | 0.95 | 0.89 | 6.01 | 1.04 | Drug uptake (A-375 [26]): Active; Drug uptake (A-375 [27]): 6.8%; Drug uptake (Kidney [24]): 2.75 % ID/g; Drug uptake (Spleen [25]): 2.83 % ID/g; Drug uptake (A-375 [28]): Active
